Results as given in PubChem BioAssay.
Calls of active or inactive are those of the source.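 How the source made its calls, unless noted: active means calcium signal cut by more than 3 SD below the full-agonist control yet still positive, in both repeats and the earlier primary screen; inactive means the rest.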

molecular target: Short transient receptor potential channel 4 (Mus musculus) (UniProt Q9QUQ5); experiment: blockers of DAMGO-evoked TRPC4 calcium flux – cell-based, Fluo4, HEK293 TRPC4beta/mu-opioid, confirmation (AID 2636); settings: at 10 µM; hits give high values
Sequence (Q9QUQ5 whole entry, looked up): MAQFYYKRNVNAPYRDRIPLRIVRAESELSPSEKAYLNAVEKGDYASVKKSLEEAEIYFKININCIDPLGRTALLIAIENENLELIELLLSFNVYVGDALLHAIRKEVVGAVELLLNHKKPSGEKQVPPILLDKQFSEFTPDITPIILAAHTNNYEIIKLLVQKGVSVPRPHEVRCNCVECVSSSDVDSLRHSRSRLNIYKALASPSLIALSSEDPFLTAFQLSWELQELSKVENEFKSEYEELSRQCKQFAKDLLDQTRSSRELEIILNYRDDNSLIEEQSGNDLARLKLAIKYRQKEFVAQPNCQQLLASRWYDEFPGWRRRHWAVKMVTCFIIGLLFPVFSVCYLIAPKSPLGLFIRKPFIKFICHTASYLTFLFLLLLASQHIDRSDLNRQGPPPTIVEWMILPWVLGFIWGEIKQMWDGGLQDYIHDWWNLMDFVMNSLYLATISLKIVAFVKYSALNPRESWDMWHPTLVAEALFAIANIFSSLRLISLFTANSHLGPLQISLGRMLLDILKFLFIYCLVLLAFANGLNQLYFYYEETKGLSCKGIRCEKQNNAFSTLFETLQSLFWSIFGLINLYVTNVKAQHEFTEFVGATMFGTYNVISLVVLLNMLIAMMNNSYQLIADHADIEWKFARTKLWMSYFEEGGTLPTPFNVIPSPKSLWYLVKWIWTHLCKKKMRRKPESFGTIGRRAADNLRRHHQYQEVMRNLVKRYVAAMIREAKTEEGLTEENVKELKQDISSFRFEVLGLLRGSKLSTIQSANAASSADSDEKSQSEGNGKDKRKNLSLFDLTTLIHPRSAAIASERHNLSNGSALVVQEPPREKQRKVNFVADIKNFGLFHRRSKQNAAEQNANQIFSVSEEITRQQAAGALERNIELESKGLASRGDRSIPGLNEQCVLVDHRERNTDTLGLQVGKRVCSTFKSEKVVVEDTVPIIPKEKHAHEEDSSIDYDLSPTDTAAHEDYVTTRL
Summary of the method: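 Test system – HEK293 cells stably co-expressing mouse TRPC4beta and mu-opioid receptor · Reagent – DAMGO agonist, submaximal followed by maximal addition · Technique – Fluo4 calcium flux fluorescence, kinetic read · Control set – no-compound wells and DAMGO maximal-stimulus wells · Doses – single final compound concentration of 10 µM · Timing – compound pre-incubation 110 s before DAMGO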

outcome, inactive:
CCCc1nc2oc3c(NCCCN(C)C)ncnc3c2c2c1CCCC2
O=C(/C=C/c1ccc(Cl)cc1)N(Cc1ccccc1)C1CCS(=O)(=O)C1 (stereo not drawn)
COc1ccc(NS(=O)(=O)c2ccc3ccccc3c2)c2ncccc12
CN(C)S(=O)(=O)N1CCC(CCCC2CCN(S(=O)(=O)N(C)C)CC2)CC1
COc1cc(C2(c3ccc(O)c(OC)c3)C(=O)Nc3c(C)cc(Br)cc32)ccc1O
COC(=O)C(CC(=O)Nc1cc(C)ccc1C)Nc1ccccc1OC (stereo not drawn)
CC(C)CCc1noc(CN2CCN(c3ccc(Cl)cn3)CC2)n1
Cc1cc(OCCN2CCCC2)ccc1[N+](=O)[O-]
CSc1ccc(S(=O)(=O)NCC(=O)OCC(=O)N(C)Cc2ccccc2)cc1[N+](=O)[O-]
O=C(COC(=O)c1ccccc1C(=O)N1CCN(c2ccccc2)CC1)Nc1ccc(F)cc1
CCCCCCCCCC[n+]1cccc2c3ccccc3ccc21
Cc1nn(-c2cc(C(F)(F)F)ccc2Cl)c2nc(C(Cl)(Cl)Cl)[nH]c(=O)c12
Cc1cc2oc(C(=O)N(Cc3cccs3)C3CCS(=O)(=O)C3)cc(=O)c2cc1Cl (stereo not drawn)
CN(C)CCCN(C(=O)CCc1ccccc1)c1nc2ccc(F)cc2s1
Cc1ccc(C(=O)O)cc1N=Cc1cc(Br)cc(Br)c1O
N=c1c2c3c(sc2ncn1Cc1ccccc1)CCCC3
Cn1c2ccccc2c(=O)c2c(=O)n(-c3ccccc3)c(-c3ccc(C(C)(C)C)cc3)nc21
CC(C)NS(=O)(=O)c1ccc(NC(=O)C(C)Oc2ccc(C(=O)c3ccccc3)cc2)cc1 (stereo not drawn)
O=C1C=CC(=O)N1CCNc1ncc(C(F)(F)F)cc1Cl
CCN1CCN(c2ccc(S(=O)(=O)N3CCCCC3)cc2NC(=O)c2cccc(F)c2)CC1
CCn1c2ccc(F)cc2c2nnc(NN)nc21
CCCN1Cc2cccc(C(=O)N3CCN(c4cc(Cl)ccc4C)CC3)c2C1=O
Cc1ccc2c(c1)C1CN(C)CCC1N2C(=S)NC(=O)c1ccc(Br)cc1 (stereo not drawn)
CCCCN(CC)CCCNC(=O)c1cc2cc3ccc(C)cc3nc2o1
CN(CCCNC(=O)CCCOc1cc(=O)n(C)c2ccccc12)Cc1ccccc1
O=S(=O)(NCC1NCCc2ccccc21)c1ccccc1 (stereo not drawn)
Cc1cc(C)c2c(=O)n(CC(=O)Nc3cccc(Cl)c3C)sc2n1
O=C(Nc1ccnn1C1CCN(Cc2cc3ccccc3[nH]2)CC1)C1CCOC1 (stereo not drawn)
CC(Oc1ccc(Cl)cc1Cl)C(=O)N(C)c1ccccc1 (stereo not drawn)
O=C(C1=C[C@H](c2ccc(C(F)(F)F)cc2)C[C@H](OCCCCO)O1)N1CCOCC1
O=C(O)CCCN1C(=O)/C(=C\c2ccc(-c3nc4ccccc4s3)o2)SC1=S
O=c1c2ccccc2nc(COc2ccccc2)n1/N=C/c1cc([N+](=O)[O-])ccc1O
O=C(CCN1CCN(Cc2ccccc2)CC1)Nc1cccc(Br)c1
O=C(NC1CCCC1)c1cc2ccccc2o1
CCN(CC)c1ncnc2sc3c(c12)CCC3
CC(=O)c1nn(-c2cccc(Br)c2)cc1C(=O)c1cccc2ccccc12

inhibition, active:
CCCNc1nc2ccccc2n2c(C)nnc12 73%
COc1cc(NC(=O)CSc2ncnc3sc4c(c23)CCC(C)C4)c(C(=O)O)cc1OC (stereo not drawn) 91%
Cc1cc(/C=N/NC(=O)c2cccc([N+](=O)[O-])c2)c(C)n1-c1ccc(Cl)cc1Cl 88%

molecular target: Short transient receptor potential channel 4 (Mus musculus) (UniProt Q9QUQ5); experiment: blockers of DAMGO-evoked TRPC4 calcium flux – cell-based, second round, Fluo4, HEK293 TRPC4beta/mu-opioid, 1 µM, confirmation (AID 2637;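 active means calcium signal ratio cut to more than 3 SD under the fully stimulated control mean yet still positive, in both repeats and the primary screen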;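 on inhibition: percent of integrated ratio relative to wells lacking test compound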); settings: at 1 µM; hits give high values
Summary of the method: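 Doses: 1 µM single point / Material: HEK293 cells with TRPC4beta plus mu-opioid receptor / Control set: DAMGO ECmax control wells and wells without test compound / Schedule: dye loading 45 min room temperature, compound pre-incubation 110 s / Measured by: kinetic Fluo4 Ca2+ fluorescence reading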

outcome, inactive:
CCCc1nc2oc3c(NCCCN(C)C)ncnc3c2c2c1CCCC2
O=C(/C=C/c1ccc(Cl)cc1)N(Cc1ccccc1)C1CCS(=O)(=O)C1 (stereo not drawn)
COc1ccc(NS(=O)(=O)c2ccc3ccccc3c2)c2ncccc12
CN(C)S(=O)(=O)N1CCC(CCCC2CCN(S(=O)(=O)N(C)C)CC2)CC1
COc1cc(C2(c3ccc(O)c(OC)c3)C(=O)Nc3c(C)cc(Br)cc32)ccc1O
COC(=O)C(CC(=O)Nc1cc(C)ccc1C)Nc1ccccc1OC (stereo not drawn)
CC(C)CCc1noc(CN2CCN(c3ccc(Cl)cn3)CC2)n1
Cc1cc(OCCN2CCCC2)ccc1[N+](=O)[O-]
CSc1ccc(S(=O)(=O)NCC(=O)OCC(=O)N(C)Cc2ccccc2)cc1[N+](=O)[O-]
O=C(COC(=O)c1ccccc1C(=O)N1CCN(c2ccccc2)CC1)Nc1ccc(F)cc1
CCCCCCCCCC[n+]1cccc2c3ccccc3ccc21
Cc1nn(-c2cc(C(F)(F)F)ccc2Cl)c2nc(C(Cl)(Cl)Cl)[nH]c(=O)c12
Cc1cc2oc(C(=O)N(Cc3cccs3)C3CCS(=O)(=O)C3)cc(=O)c2cc1Cl (stereo not drawn)
CN(C)CCCN(C(=O)CCc1ccccc1)c1nc2ccc(F)cc2s1
Cc1ccc(C(=O)O)cc1N=Cc1cc(Br)cc(Br)c1O
N=c1c2c3c(sc2ncn1Cc1ccccc1)CCCC3
Cn1c2ccccc2c(=O)c2c(=O)n(-c3ccccc3)c(-c3ccc(C(C)(C)C)cc3)nc21
CC(C)NS(=O)(=O)c1ccc(NC(=O)C(C)Oc2ccc(C(=O)c3ccccc3)cc2)cc1 (stereo not drawn)
O=C1C=CC(=O)N1CCNc1ncc(C(F)(F)F)cc1Cl
CCN1CCN(c2ccc(S(=O)(=O)N3CCCCC3)cc2NC(=O)c2cccc(F)c2)CC1
CCn1c2ccc(F)cc2c2nnc(NN)nc21
CCCN1Cc2cccc(C(=O)N3CCN(c4cc(Cl)ccc4C)CC3)c2C1=O
Cc1ccc2c(c1)C1CN(C)CCC1N2C(=S)NC(=O)c1ccc(Br)cc1 (stereo not drawn)
CCCCN(CC)CCCNC(=O)c1cc2cc3ccc(C)cc3nc2o1
COc1cc(NC(=O)CSc2ncnc3sc4c(c23)CCC(C)C4)c(C(=O)O)cc1OC (stereo not drawn)
CN(CCCNC(=O)CCCOc1cc(=O)n(C)c2ccccc12)Cc1ccccc1
O=S(=O)(NCC1NCCc2ccccc21)c1ccccc1 (stereo not drawn)
Cc1cc(C)c2c(=O)n(CC(=O)Nc3cccc(Cl)c3C)sc2n1
O=C(Nc1ccnn1C1CCN(Cc2cc3ccccc3[nH]2)CC1)C1CCOC1 (stereo not drawn)
CC(Oc1ccc(Cl)cc1Cl)C(=O)N(C)c1ccccc1 (stereo not drawn)
O=C(C1=C[C@H](c2ccc(C(F)(F)F)cc2)C[C@H](OCCCCO)O1)N1CCOCC1
O=C(O)CCCN1C(=O)/C(=C\c2ccc(-c3nc4ccccc4s3)o2)SC1=S
O=c1c2ccccc2nc(COc2ccccc2)n1/N=C/c1cc([N+](=O)[O-])ccc1O
O=C(CCN1CCN(Cc2ccccc2)CC1)Nc1cccc(Br)c1
O=C(NC1CCCC1)c1cc2ccccc2o1
CCN(CC)c1ncnc2sc3c(c12)CCC3
CC(=O)c1nn(-c2cccc(Br)c2)cc1C(=O)c1cccc2ccccc12

inhibition, active:
CCCNc1nc2ccccc2n2c(C)nnc12 39%
Cc1cc(/C=N/NC(=O)c2cccc([N+](=O)[O-])c2)c(C)n1-c1ccc(Cl)cc1Cl 58%
